# Hits are enriched below; roughly 2.6% of the tested compounds scored in any of these assays.
# rRNA inh HTS: reduced GFP signal of wild-type E. coli, primary screen, bacterial rRNA inhibitor project, GFP/RFP fluorescence, OD600, single point. GFP signal change (wild-type ribosome), % (concentration not given with the values). 1.6% of 350,000 active. E. coli WT GFP vs humanized-ribosome RFP mutants, 24 h; hits give low values; DMSO median 0, no signal -100. AID 720706, 2013;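 active means significant combined selectivity score with lowered wild-type GFP, culture density cut under 30%, mutant RFP and density less affected; inactive means any of these conditions unmet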
# AF4-AF9 inh: inhibitors of AF4 peptide binding to AF9, primary screen, biochemical, AlphaScreen, biotin-AF4 peptide, FLAG-AF9, single point | Protein AF-9 (Homo sapiens), P42568 | inhibition, % at 10 µM | 0.47% of 350,000 active | AID 651704, 2012;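 active means every replicate reaching a set inhibition limit, whatever the replicate mean, cut at about 25% in these data; inconclusive means mean inhibition reaches that limit but some replicates miss it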;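 further: 0% = plate neutral control median and 100% = total signal loss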
# Target sequence (P42568 whole entry, looked up): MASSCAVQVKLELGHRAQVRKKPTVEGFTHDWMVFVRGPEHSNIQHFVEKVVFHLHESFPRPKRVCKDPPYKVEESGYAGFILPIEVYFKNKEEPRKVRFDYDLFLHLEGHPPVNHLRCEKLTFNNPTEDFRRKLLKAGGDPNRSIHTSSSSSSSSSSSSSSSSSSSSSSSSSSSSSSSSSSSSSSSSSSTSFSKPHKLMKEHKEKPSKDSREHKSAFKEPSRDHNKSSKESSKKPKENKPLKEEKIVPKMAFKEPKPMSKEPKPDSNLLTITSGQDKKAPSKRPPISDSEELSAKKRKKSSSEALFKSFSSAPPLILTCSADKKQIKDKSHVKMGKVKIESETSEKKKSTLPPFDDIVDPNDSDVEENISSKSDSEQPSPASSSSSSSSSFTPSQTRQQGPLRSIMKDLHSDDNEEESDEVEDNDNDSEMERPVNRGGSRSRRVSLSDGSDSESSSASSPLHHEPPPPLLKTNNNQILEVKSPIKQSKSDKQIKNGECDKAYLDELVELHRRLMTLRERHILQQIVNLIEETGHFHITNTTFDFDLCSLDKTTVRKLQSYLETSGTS
# E-selectin induc: E-selectin induction in HUVECs, primary screen, imaging, HUVEC, immunofluorescence imaging, single point. normalized: neutral wells 0, TNF-alpha wells 100. activation, % at 7.58 µM. 0.37% of 260,000 active. AID 686992, 2013;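 active means mean E-selectin-positive cell signal at least 10% of the positive control, reached in at least 60% of replicates, without over 20% cell loss; inconclusive means no rule given, readout overlaps actives, possibly toxicity-flagged; inactive means the rest, including those meeting only one limit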
#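 System: HUVEC, human umbilical vein endothelial cells; quantity: 3,000 cells/well; buffer or medium: EGM-2 medium, gelatin-coated wells; dosing: single-point compound dose; detection: immunofluorescence imaging; evaluation: % PE-positive cells; benchmarks: TNF-alpha, DMSO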
# RAD52 anneal inh: RAD52 DNA annealing inhibitors, primary screen, biochemical, FRET, single point, set 2 | recombinant RAD52 DNA annealing, FRET fluorescence | DNA repair protein RAD52 homolog (Homo sapiens), P43351 | 0.46% of 360,000 active | inhibition, % at 18.7 µM;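 active means every replicate showing at least 50% inhibition; inconclusive means mean inhibition at least 50% but not in every replicate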
# GSIS activator: GLuc luminescence reporter in INS-1E cells, primary screen for activators of glucose-dependent secretion of insulin; INS-1E GLuc reporter insulin secretion, 2-3 h; 0.61% of 370,000 active; AID 743287, 2014; activation, % at 16.6 µM;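 active means lowest replicate activation of at least 40%, so every replicate reaches that level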;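 further: 0% = median of neutral control wells and 100% = median of IBMX positive control wells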
# RAD54 inh: inhibitors of human RAD54 branch migration, primary screen, biochemical, fluorescence, single point; RAD54 Holliday junction branch migration, FAM/BHQ fluorescence; inhibition, % at 10.4 µM; 0.14% of 360,000 active; AID 602329, 2012;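 active means mean normalized replicate activity at least 40 and at least half of replicates scoring 40 or more; inconclusive means only one of the two criteria met; inactive means mean below 40 and under half of replicates reaching 40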;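 further: 0% = median of neutral control wells and 100% = median of positive control wells; inhibitors cause a drop in the FAM fluorescence signal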
# AID977621: growth inhibition of wild-type GFP E. coli, dose response, H69 mutant RFP, cherry-pick; shares compounds with rRNA inh HTS; E. coli wild-type GFP strain growth, fluorescence, 24 h; activity change, negative = inhibition at 50 µM; 1,900 tested, under 10 active;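 active means Wild-type ribosome reporter drop at least double the humanized mutant ribosome reporter drop, growth loss under a set limit; inconclusive means no clear call, values can overlap the other calls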;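 further: wild-type GFP and H69 mutant RFP strains grown together 50/50 in each well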
# AID977628: E. coli growth inhibition, wild-type GFP versus h24 humanized RFP strain, dose response, h24 mutant RFP vs wild-type GFP, cherry-pick | activity change, negative = inhibition at 50 µM | shares compounds with rRNA inh HTS | E. coli WT GFP strain growth, fluorescence, 24 h | 1,900 tested, under 10 active | AID 977628, 2014;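 active means compound lowering the normal-ribosome reporter at least twice as much as the humanized-ribosome reporter, growth loss under a set limit; inconclusive means no clear call, values can overlap the other calls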;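 further: wild-type GFP and h24 humanized RFP strains co-cultured 1 to 1 per well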
# An asterisk follows results filed as active; u = inconclusive; x = no result given; ! = not confirmed by another sample.
SMILES,rRNA inh HTS,AF4-AF9 inh,E-selectin induc,RAD52 anneal inh,GSIS activator,RAD54 inh,AID977621,AID977628
CN(C)S(=O)(=O)c1cccc(C(=O)Nc2ccc(C(=O)Nc3cccc(S(N)(=O)=O)c3)cc2)c1,-24*,1,2,-95,x,-7,x,-8
COc1cc(OC)cc(C(=O)N[C@H](C(=O)OCC(=O)Nc2ccc(F)c(F)c2F)C(C)C)c1,-20*,4,2,-27,-39,10,u,x
Nc1ncncc1-c1ccc2ccccc2c1,-32*,-5,0,-3,27,5,-14,u
Cc1cc(C)cc(NS(=O)(=O)c2cc(C(=O)NCc3ccccn3)ccc2Cl)c1,-20*,11,0,-10,-25,3,-3.2,-8
C[C@@H]1CN([C@H](C)CO)C(=O)c2cc(NS(=O)(=O)c3ccccc3)ccc2O[C@@H]1CN(C)S(=O)(=O)c1ccc(Cl)cc1,-3,x,0,x,-12,x,x,x
CC1Cc2cc(S(=O)(=O)N3CCN(c4cccc(Cl)c4)CC3)ccc2N1C(=O)C1CC1 (stereo unspecified),-26*,-8,x,-8,7,0,-5.4,-8.8
Cc1csc2c(N3CCC(C(=O)O)CC3)ncnc12,-32*,x,0,-7,23,x,x,u
COc1ccc(N2CCN(c3ccnc4cc(Cl)ccc34)CC2)cc1,-2,2,0,-9,-8,-4,x,x
CC(C)CC#Cc1cnc2c(c1)C(=O)N([C@@H](C)CO)C[C@@H](C)[C@@H](CN(C)C(=O)CCN1CCCCC1)O2,2,0,1,27,-13,-5,x,x
CC(C)(C)c1ccc(-c2noc(CCC(=O)NCc3ccco3)n2)cc1,-24*,-3,-1,-6,15,x,-5.1,u
c1ccc(CNc2ncnc3sccc23)cc1,-21*,-4,0,-14,-40,11,x,u
CSc1nc(SCCN(C)C)c2c3c(sc2n1)COC(C)(C)C3,-23*,4,x,15,6,x,x,2.5
C/C=C/c1ccc2c(c1)O[C@H](CN(C)C(C)=O)[C@@H](C)CN([C@H](C)CO)S2(=O)=O,-6,-3,3,-5,27,-10,x,x
CCn1c(-c2ccccc2Cl)nn(CC(=O)Nc2ccccc2OC)c1=S,-21*,x,x,-7,28,13,-16,x
CCCC(=O)Nc1ccc2c(c1)C(=O)N(C)[C@@H]1CC[C@H](CC(=O)NCC3CC3)O[C@H]1CO2,3,-10,0,6,1,-8,x,x
CC(OC(=O)COc1ccccc1)C(=O)NC1CCCC1 (stereo unspecified),-18*,-4,0,2,12,8,x,-8.7
C[C@H](CO)N1C[C@H](C)[C@@H](CN(C)S(=O)(=O)c2cn(C)cn2)OCCCC[C@H](C)Oc2ccc(NC(=O)NC3CCCCC3)cc2C1=O,-1,-2,0,-3,-3,-5,x,x
C[C@H](CO)N1C[C@H](C)[C@H](CN(C)Cc2ccccc2)Oc2c(NC(=O)C3CCCCC3)cccc2C1=O,0,-1,0,13,2,-9,x,x
CN(c1ccccc1)S(=O)(=O)c1cccc(NC(=O)c2ccncc2)c1,-15,3,-5,-25,-38,x,x,x
COc1ccc(-c2nc(N)ncc2-c2ccccc2)c(O)c1,-3,-10,x,6,21,x,x,x
CC(C)(C)N(Cc1ccccc1)C(=O)COC(=O)Cn1cnc2ccccc2c1=O,-32*,-7,0,-8,-13,x,-1.2,-2.9
O=C(Nc1ccccc1F)N1C[C@@H]2[C@H](c3ccccc31)[C@@H](CO)N2C(=O)Cc1ccccc1,-44*,0,1,-13,-8,4,x,u
CCOC(=O)c1[nH]c2ccccc2c1NC(=O)NC(C)C,22,-3,0,-3,-1,3,x,x
CC1Cc2cc(-c3csc(NC(=O)Cc4ccccc4)n3)ccc2N1S(C)(=O)=O (stereo unspecified),-26*,2,x,-29,8,3,-4.2,-17
CN(C)C(=O)C[C@@H]1CC[C@@H](NC(=O)Nc2cccc(F)c2)[C@H](CO)O1,0,-2,0,-12,7,-3,x,x
SMILES,rRNA inh HTS,AF4-AF9 inh,E-selectin induc,RAD52 anneal inh,GSIS activator,RAD54 inh,AID977621,AID977628
C/C=C/c1cnc2c(c1)C(=O)N([C@@H](C)CO)C[C@@H](C)[C@H](CN(C)Cc1ccc3c(c1)OCO3)O2,3,3,2,3,6,4,x,x
CC1Cc2ccccc2N1C(=O)COc1ccc2c(c1)OCO2 (stereo unspecified),-22*,1,0,-6,-10,1,x,-14
C[C@@H]1CCCCO[C@@H](CN(C)C(=O)Nc2ccc3c(c2)OCO3)[C@H](C)CN([C@H](C)CO)C(=O)c2cc(NC(=O)Cc3ccccc3)ccc2O1,-3,x,0,x,-22,-7,x,x
CCNc1nc(N)c(C(=O)C23CC4CC(CC(C4)C2)C3)s1,-23*,x,x,-10,17,-6,7.1,-6.3
CCc1ccc(NC(=O)CCc2c(C)nn(-c3ccc(N4CCCCC4)nn3)c2C)cc1,-23*,2,x,-1,-37,1,4.5,u
C[C@H](NC(=O)C[C@H]1C[C@@H]2c3cc(NC(=O)NC4CCCC4)ccc3O[C@@H]2[C@@H](CO)O1)c1ccccc1,0,-2,0,-4,-6,-24,x,x
O=C(NCC1CC1)[C@H]1[C@H](CO)[C@H]2Cn3c(ccc(C4=CCCC4)c3=O)[C@@H]1N2C(=O)C1CC1,2,-2,-2,-5,6,10,x,x
CC(C)[C@@H]1CC[C@@H](C)C[C@H]1O,-14*,-4,24,-14,17,-3,-8.1,u
C[C@@H]1CN([C@@H](C)CO)C(=O)c2cccc(NC(=O)Nc3ccccc3)c2O[C@@H]1CN(C)S(=O)(=O)c1ccccc1,-3,4,-3,-7,-21,5,x,x
Cc1cc(C)n(CC(O)COc2ccc3ccccc3c2)n1 (stereo unspecified),-29*,-3,1,-31,-2,x,-16,x
N#Cc1cc2cc3c(cc2nc1SCC(=O)N1CCOCC1)OCO3,9,-2,x,-35,-3,5,x,x
COc1ccccc1-c1noc2ncnc(Nc3cccc(C)c3C)c12,-16*,1,0,-22,0,-4,-16,-15
CN(C)CC(=O)Nc1ccc2c(c1)[C@H]1C[C@@H](CC(=O)NCc3cc(F)ccc3F)O[C@@H](CO)[C@H]1O2,2,0,-1,5,9,23,x,x

# Source: PubChem (Broad Institute)
